ChEMBL document CHEMBL3774374, “The Effect of Small Molecules on Sterol Homeostasis: Measuring 7-Dehydrocholesterol in Dhcr7-Deficient Neuro2a Cells and Human Fibroblasts” (J Med Chem, 2016)
Active and inactive are the calls of the source. No cut-off for these calls is given here.

Key:
[1] = Cytotoxicity against human SLOS fibroblasts at 5 uM after 5 days by Cell Titer assay; format: cell-based; conditions: fibroblast, 120 h
[2] = target: T1, Delta(24)-sterol reductase (Homo sapiens) (UniProt Q15392); experiment: Inhibition of DR24 in human SLOS fibroblasts assessed as decrease in 7-DHC levels at 10 nM after 5 days by LC-MS/GC-MS analysis
T1 sequence (whole entry): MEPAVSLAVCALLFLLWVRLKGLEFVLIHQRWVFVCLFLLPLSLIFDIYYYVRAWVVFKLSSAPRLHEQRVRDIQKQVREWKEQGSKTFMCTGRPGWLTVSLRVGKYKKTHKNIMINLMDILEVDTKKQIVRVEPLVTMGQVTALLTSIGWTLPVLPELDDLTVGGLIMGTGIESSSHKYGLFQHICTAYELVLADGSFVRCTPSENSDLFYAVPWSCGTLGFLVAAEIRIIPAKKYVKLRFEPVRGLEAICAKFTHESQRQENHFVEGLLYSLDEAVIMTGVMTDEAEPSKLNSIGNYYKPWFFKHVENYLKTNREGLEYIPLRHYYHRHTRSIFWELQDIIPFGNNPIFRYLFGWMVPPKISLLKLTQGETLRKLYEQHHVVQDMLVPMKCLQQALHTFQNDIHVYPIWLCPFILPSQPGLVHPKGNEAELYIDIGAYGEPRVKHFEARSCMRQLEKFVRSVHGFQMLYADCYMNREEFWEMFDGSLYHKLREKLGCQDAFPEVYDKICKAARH
Summary of the method: (§1)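 SLOS patient skin fibroblasts (passage 8–20) grown in 96-well plates in delipidated serum with compound for 5 days; three different SLOS lines. Sterols quantified by PTAD-derivatized UPLC-MS plus GC-MS; 7-DHC expressed as percentage of untreated cells.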

Fibroblast = experiment: Decrease in cholesterol levels in human SLOS fibroblasts at 10 nM after 5 days by LC-MS/GC-MS analysis; format: functional, cell-based; summary of the method: as §1
[3] = target: T2, Delta(24)-sterol reductase (Mus musculus) (UniProt Q8VCH6); experiment: Inhibition of DR24 in Dhcr7-deficient mouse Neuro2a cells assessed as decrease in 7-DHC levels at 1 uM by LC-MS/GC-MS analysis; format: cell-based
T2 sequence (whole entry): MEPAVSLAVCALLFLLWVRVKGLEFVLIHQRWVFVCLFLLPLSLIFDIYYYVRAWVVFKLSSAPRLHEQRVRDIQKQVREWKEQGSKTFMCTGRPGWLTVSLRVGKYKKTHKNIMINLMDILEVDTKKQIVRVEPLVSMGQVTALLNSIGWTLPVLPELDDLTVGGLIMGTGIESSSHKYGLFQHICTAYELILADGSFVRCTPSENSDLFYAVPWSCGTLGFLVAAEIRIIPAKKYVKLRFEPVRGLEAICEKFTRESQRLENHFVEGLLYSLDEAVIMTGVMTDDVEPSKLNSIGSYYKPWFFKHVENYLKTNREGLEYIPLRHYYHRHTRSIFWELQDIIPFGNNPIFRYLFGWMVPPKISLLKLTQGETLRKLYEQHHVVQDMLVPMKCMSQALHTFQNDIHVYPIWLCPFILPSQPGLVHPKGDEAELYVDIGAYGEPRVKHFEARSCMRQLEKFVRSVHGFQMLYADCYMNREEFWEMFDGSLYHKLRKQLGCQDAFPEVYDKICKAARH
Summary of the method: (§2)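 Dhcr7-deficient Neuro2a cells (13000/well, 0.5% FBS medium) on predeposited compound, 24 h at 37 °C. Hoechst-stained and imaged to count cells. Lysed in methanol containing isotope-labelled sterol standards, derivatized with PTAD 20 min at RT, then isocratic C18 UPLC-MS/SRM. Remaining extract silylated with BSTFA for GC-MS, quantified against d7-cholesterol. Follow-up runs in triplicate.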

[4] = target: T3, Lanosterol 14-alpha demethylase (Mus musculus, UniProt Q8K0C4); experiment: Inhibition of CYP51 in Dhcr7-deficient mouse Neuro2a cells assessed as decrease in 7-DHC levels at 1 uM by LC-MS/GC-MS analysis; format: cell-based
T3 sequence (Q8K0C4 whole entry): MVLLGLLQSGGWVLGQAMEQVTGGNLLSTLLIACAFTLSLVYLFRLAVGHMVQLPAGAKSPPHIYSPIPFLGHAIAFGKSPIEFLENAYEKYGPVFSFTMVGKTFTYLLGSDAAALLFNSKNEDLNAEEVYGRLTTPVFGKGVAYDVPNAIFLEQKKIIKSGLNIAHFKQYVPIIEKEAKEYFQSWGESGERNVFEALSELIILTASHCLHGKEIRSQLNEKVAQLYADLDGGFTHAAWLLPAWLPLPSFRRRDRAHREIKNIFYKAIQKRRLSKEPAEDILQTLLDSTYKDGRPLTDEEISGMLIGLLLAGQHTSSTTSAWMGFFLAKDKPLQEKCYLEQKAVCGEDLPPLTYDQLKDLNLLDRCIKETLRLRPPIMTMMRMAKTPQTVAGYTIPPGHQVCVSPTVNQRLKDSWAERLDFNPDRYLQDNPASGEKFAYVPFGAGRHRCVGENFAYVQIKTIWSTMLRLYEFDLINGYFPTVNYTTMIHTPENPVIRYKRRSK
Summary of the method: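 Follow-up (verification) assay in 96-well plates, run as the 384-well screen, in triplicate, at varying compound concentrations. Cells counted by Hoechst imaging, washed with PBS, then lysed in MeOH with BHT/TPP and isotope standards (d7-Chol, d7-7-DHC, 13C3-Des, 13C3-Lan). Sterols derivatised with PTAD for 20 min at RT and quantified by C18 UPLC-MS (SRM). Remaining sample silylated with BSTFA and run on GC-MS, quantified against d7-Chol.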

[5] = target: T2, Delta(24)-sterol reductase (Mus musculus); experiment: Inhibition of DR24 in mouse Neuro2a cells assessed as decrease in 7-DHC levels at 1 uM by LC-MS/GC-MS analysis; format: cell-based
Summary of the method: (§3)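 Control Neuro2a cells (10000/well, 0.5% FBS) on compound, 24 h. Hoechst cell count, then methanol lysis with labelled standards (d7-7-DHC, 13C3-desmosterol, 13C3-lanosterol), PTAD derivatization 20 min at RT, UPLC-MS SRM. GC-MS of silylated extract for further sterols.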

[6] = target: T4, 3-beta-hydroxysteroid-Delta(8),Delta(7)-isomerase (Mus musculus) (UniProt P70245); experiment: Inhibition of delta 8-7 isomerase in mouse Neuro2a cells assessed as decrease in 7-DHC levels at 1 uM by LC-MS/GC-MS analysis; format: cell-based; summary of the method: as §3
T4 sequence (whole entry): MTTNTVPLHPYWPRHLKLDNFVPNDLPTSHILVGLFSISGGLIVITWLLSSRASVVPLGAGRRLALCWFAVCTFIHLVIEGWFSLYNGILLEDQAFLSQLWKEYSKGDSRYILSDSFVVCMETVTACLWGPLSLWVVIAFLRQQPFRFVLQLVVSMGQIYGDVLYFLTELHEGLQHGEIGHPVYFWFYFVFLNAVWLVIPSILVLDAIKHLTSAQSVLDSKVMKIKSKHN

[7] = target: T5, 3-hydroxy-3-methylglutaryl-coenzyme A reductase (Mus musculus) (UniProt Q01237); experiment: Inhibition of HMGCoA reductase in Dhcr7-deficient mouse Neuro2a cells assessed as decrease in 7-DHC levels at 1 uM by LC-MS/GC-MS analysis; format: cell-based; summary of the method: as §2
T5 sequence (whole entry): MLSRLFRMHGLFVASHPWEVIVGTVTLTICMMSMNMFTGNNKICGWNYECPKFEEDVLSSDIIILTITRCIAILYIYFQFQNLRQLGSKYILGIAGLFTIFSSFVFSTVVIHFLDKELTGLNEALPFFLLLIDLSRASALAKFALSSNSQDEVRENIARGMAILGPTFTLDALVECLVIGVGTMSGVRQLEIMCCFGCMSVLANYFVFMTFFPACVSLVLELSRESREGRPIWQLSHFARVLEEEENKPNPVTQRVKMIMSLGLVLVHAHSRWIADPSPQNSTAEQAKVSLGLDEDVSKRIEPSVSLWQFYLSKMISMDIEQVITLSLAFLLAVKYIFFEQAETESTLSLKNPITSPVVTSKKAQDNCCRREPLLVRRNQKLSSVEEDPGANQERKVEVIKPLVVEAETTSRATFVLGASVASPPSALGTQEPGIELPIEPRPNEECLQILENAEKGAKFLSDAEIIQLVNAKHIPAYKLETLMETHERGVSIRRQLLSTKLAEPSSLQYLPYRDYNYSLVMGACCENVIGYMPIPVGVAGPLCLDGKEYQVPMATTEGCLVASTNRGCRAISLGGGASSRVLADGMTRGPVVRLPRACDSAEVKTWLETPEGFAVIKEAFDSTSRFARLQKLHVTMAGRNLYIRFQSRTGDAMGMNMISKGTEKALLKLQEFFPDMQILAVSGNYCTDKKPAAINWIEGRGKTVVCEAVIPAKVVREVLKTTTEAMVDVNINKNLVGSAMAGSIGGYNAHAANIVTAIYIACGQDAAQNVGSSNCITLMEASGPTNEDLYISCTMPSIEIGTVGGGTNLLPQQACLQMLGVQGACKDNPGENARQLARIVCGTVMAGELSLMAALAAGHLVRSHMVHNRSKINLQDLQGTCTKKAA

[8] = target: T4, 3-beta-hydroxysteroid-Delta(8),Delta(7)-isomerase (Mus musculus); experiment: Inhibition of delta 8-7 isomerase in Dhcr7-deficient mouse Neuro2a cells assessed as decrease in 7-DHC levels at 1 uM by LC-MS/GC-MS analysis; format: cell-based; summary of the method: as §2
N2a [9] = experiment: Decrease in lanosterol levels in mouse Neuro2a cells by LC-MS analysis; format: functional, cell-based; summary of the method: as §3
N2a [10] = experiment: Decrease in desmosterol levels in mouse Neuro2a cells by LC-MS analysis; format: functional, cell-based; summary of the method: as §3

## C[C@]12CC[C@@H]3c4ccc(O)cc4C[C@@H](CCCCCCCCC[S+]([O-])CCCC(F)(F)C(F)(F)F)[C@H]3[C@@H]1CC[C@@H]2O (some centres not stated) [FULVESTRANT]
[1]
  Activity: Toxic
[2]
  inhibition: Active
Fibroblast
  Activity: inactive
[3]
  inhibition: Active

## Clc1ccc(COC(Cn2ccnc2)c2ccc(Cl)cc2Cl)c(Cl)c1 (configuration not stated) [MICONAZOLE]
[4]
  inhibition (INH): Active

## CCc1c(C)[nH]c2c1C(=O)C(CN1CCOCC1)CC2 (configuration not stated)
[3]
  inhibition: Active

## O=C(O)C[C@H](O)C[C@H](O)/C=C/c1c(C2CC2)nc2ccccc2c1-c1ccc(F)cc1
[5]
  Decrease in 7-DHC levels (active/inactive call): Active
[6]
  Activity (decrease in 7-DHC levels): Active
[7]
  7-DHC decrease call (active/inactive): Active

## OCCOCCN1CCN(C(c2ccccc2)c2ccc(Cl)cc2)CC1 (configuration not stated)
[8]
  inhibition: Active

## O=c1n(CCCN2CCN(c3cccc(Cl)c3)CC2)nc2ccccn12
N2a [9]
  Activity: Active
N2a [10]
  Activity: Active

## CN1CCN(CCCN2c3ccccc3Sc3ccc(Cl)cc32)CC1
[8]
  inhibition: Active
[3]
  inhibition: Active

## Clc1ccc(COC(Cn2ccnc2)c2ccc(Cl)cc2Cl)cc1 (configuration not stated) [ECONAZOLE]
[4]
  inhibition (INH): Active

## C[C@@H]1CC[C@H]2[C@@H](C)C(=O)O[C@@H]3O[C@@]4(C)CC[C@@H]1[C@]32OO4
[7]
  inhibition: Active

## OCCN1CCN(CCCN2c3ccccc3Sc3ccc(C(F)(F)F)cc32)CC1
[8]
  inhibition: Active

## CCN(CC)CCOc1ccc(C(O)(Cc2ccc(Cl)cc2)c2ccc(C)cc2)cc1 (configuration not stated)
[8]
  inhibition: Active
[3]
  inhibition: Active

## O=C(CCCN1CCC(O)(c2ccc(Cl)cc2)CC1)c1ccc(F)cc1
N2a [9]
  Activity: Active
N2a [10]
  Activity: Active

## CN1CC[C@]2(c3cccc(O)c3)Cc3nc4ccccc4cc3C[C@H]2C1
[3]
  inhibition: Active

## Clc1ccccc1C(c1ccccc1)(c1ccccc1)n1ccnc1 [CLOTRIMAZOLE]
[4]
  inhibition (INH): Active

## Clc1ccccc1CNC[C@H]1CC[C@H](CNCc2ccccc2Cl)CC1
N2a [9]
  Activity: Active
N2a [10]
  Activity: Active

## Cc1ccc(NC(=O)c2ccc(CN3CCN(C)CC3)cc2)cc1Nc1nccc(-c2cccnc2)n1
[3]
  inhibition: Active

## CC[C@H](C)C(=O)O[C@H]1CCC=C2C=C[C@H](C)[C@H](CC[C@@H]3C[C@@H](O)CC(=O)O3)[C@H]21
[7]
  7-DHC decrease call (active/inactive): Active

## CCC(C)(C)C(=O)O[C@H]1C[C@@H](C)C=C2C=C[C@H](C)[C@H](CC[C@@H]3C[C@@H](O)CC(=O)O3)[C@H]21
[7]
  7-DHC decrease call (active/inactive): Active

## OCCN1CCN(CCCN2c3ccccc3Sc3ccc(Cl)cc32)CC1
[8]
  inhibition: Active
[3]
  inhibition: Active

## CN1CCN(CCCN2c3ccccc3Sc3ccc(C(F)(F)F)cc32)CC1
[3]
  inhibition: Active

## c1ccc(-c2ccc(C(c3ccccc3)n3ccnc3)cc2)cc1 (configuration not stated) [BIFONAZOLE]
[4]
  inhibition (INH): Active

## CO[C@H]1O[C@@H]2O[C@@]3(C)CC[C@H]4[C@H](C)CC[C@@H]([C@H]1C)[C@@]24OO3
[7]
  7-DHC decrease call (active/inactive): Active

## CC(=O)[C@H]1CC[C@H]2[C@@H]3CCC4=CC(=O)CC[C@]4(C)[C@H]3CC[C@]12C
[3]
  inhibition: Active

## CC[C@H](C)C(=O)O[C@H]1C[C@H](O)C=C2C=C[C@H](C)[C@H](CC[C@@H](O)C[C@@H](O)CC(=O)O)[C@H]21
[7]
  7-DHC decrease call (active/inactive): Active

## CN(C)CCC=C1c2ccccc2COc2ccccc21
[3]
  inhibition: Active

## CC[C@H](C)C(=O)O[C@H]1C[C@@H](C)C=C2C=C[C@H](C)[C@H](CC[C@@H]3C[C@@H](O)CC(=O)O3)[C@H]21
[7]
  7-DHC decrease call (active/inactive): Active
